Compound activity deposited in PubChem by several laboratories.
MT1-MMP act inh = inhibitors of human MT1-MMP activation; HT1080 RFP-PRO-GFP cells, GFP/RFP ratio fluorescence, overnight; percent of plate control window, DMSO zero; GFP/RFP ratio change, % at 20 µM; 0.061% of 360,000 active;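 active = GFP/RFP ratio change of at least 30% with cell ATP level not reduced by more than half and red fluorescence within 50% of control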
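Assay system: HT1080 RFP-PRO-GFP cells. Benchmarks: DMSO vehicle wells and RFP-L50D-GFP reporter cell wells. Times: overnight cell settling, then overnight compound exposure, 37 °C, 5% CO2. Compound: 20 µM single dose, 1% DMSO. Read-out basis: GFP/RFP fluorescence ratio.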
Tn7 DDE FP = disrupts Tn7 cyclic peptide binding to fibrin D-Dimer-E complex | inhibition, % at 8.3 µM | FP displacement of FITC-Tn7 peptide from fibrin DD(E); 0% = median of compound wells per plate | P02675 | 0.13% of 370,000 active | AID 720508;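 active = inhibition above the mean of compounds falling within the control limits plus 3 SD of them, cut at about 14% in these data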;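 also: 0% = plate median of compound wells and 100% = 10 µM Aha-Tn7 peptide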
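Assay system: Fibrin-DD(E) protein isolated from polymerized human fibrin clots; read-out basis: percent inhibition; medium: Tris/NaCl/CaCl2 buffer, pH 7.8; signal: FP measurement; incubation: 10 min plus 3 h, room temperature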
TAG inh = reduces triacylglycerol accumulation in H9c2 cells. Nile Red lipid (TAG) fluorescence; cells loaded with 200 µM oleic acid. inhibition, % at 12.5 µM. 0.66% of 230,000 active;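 active = pattern-corrected inhibition of lipid staining of at least 50% with the nuclear-stain viability signal not falling by more than 50%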;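 also: 0% = DMSO wells and 100% = triacsin C control wells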
DAGLB inh = diacylglycerol lipase beta (human) inhibition; Q8NCG7; HEK293T DAGLB membrane lysate, EnzChek fluorogenic substrate; inhibition, % at 5.17 µM; 0.059% of 340,000 active; in the data active = inhibition above about 34%;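 also: 0% = enzyme with vehicle and 100% = wells lacking enzyme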
Target sequence (Q8NCG7 whole entry, looked up): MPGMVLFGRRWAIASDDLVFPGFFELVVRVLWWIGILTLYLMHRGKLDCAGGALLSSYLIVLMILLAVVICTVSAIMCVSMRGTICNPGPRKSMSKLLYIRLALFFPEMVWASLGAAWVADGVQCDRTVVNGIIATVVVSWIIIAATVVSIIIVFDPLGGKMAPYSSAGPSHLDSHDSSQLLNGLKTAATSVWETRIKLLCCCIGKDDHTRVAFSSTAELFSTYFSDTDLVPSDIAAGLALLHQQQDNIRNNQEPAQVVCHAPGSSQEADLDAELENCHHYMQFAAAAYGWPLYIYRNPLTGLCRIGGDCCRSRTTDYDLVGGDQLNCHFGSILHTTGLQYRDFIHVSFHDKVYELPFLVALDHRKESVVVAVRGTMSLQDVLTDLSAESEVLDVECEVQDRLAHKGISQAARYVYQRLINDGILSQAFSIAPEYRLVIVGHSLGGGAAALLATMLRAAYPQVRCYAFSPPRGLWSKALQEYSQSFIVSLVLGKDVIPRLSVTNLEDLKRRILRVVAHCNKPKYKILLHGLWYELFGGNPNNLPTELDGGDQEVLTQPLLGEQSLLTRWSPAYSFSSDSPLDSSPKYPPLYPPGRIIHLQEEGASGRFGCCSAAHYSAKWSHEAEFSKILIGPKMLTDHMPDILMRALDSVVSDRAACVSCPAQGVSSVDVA
H9c2 protect = myocardial damage modulation in H9c2 cells. protection from H2O2 cell death, % at 20 µM. H9c2 cardiomyocytes, H2O2 injury protection, ATPLite, 2 h. 0.63% of 360,000 active;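 active = compounds giving at least 50% protection of heart cells from peroxide-induced death in the single-dose screen, raw or plate-pattern-corrected value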;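 also: 0% = DMSO wells with peroxide and 100% = DMSO wells without peroxide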
DDE Tn6 FP inh = DD(E)-Tn6 binding inhibition, primary FP screen; P02675; Fibrin DD(E) TRITC-Tn6 fluorescence polarization displacement; inhibition, % at 8.3 µM; 0.21% of 370,000 active;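 active = inhibition above a per-campaign cutoff: mean of compounds within control limits plus 3 SD, cut at about 15% in these data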;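 also: 0% = median of all compound wells on the plate and 100% = blocking peptide control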
The depositor's hits bear a star. This is a sample that favours compounds with a hit; in the whole collection about 1.4% have one here.

NN=C1c2ccccc2C(=O)C1C(=O)C(c1ccccc1)c1ccccc1 (centres undefined) was read as MT1-MMP act inh -17, Tn7 DDE FP -4, TAG inh -84, DAGLB inh -11, H9c2 protect -1 and DDE Tn6 FP inh 19*.
For CCCCS(=O)(=O)N1C2=NC3=C(C(=O)N(CCOC)C3=O)C3N(C)c4ccccc4[C@]23C[C@H]1CO (some centres undefined) the results were Tn7 DDE FP -2 and DDE Tn6 FP inh 12.
CN(C)C(=O)C[C@H]1CC[C@H]2[C@H](COc3ccc(NC(=O)C4CC4)cc3C(=O)N2C)O1 was read as Tn7 DDE FP 8 and DDE Tn6 FP inh 6.
`COc1ccc(C(=O)OCC(=O)c2ccco2)cc1[N+](=O)[O-]` gave MT1-MMP act inh -1, Tn7 DDE FP -1, TAG inh -10, DAGLB inh -2, H9c2 protect 2 and DDE Tn6 FP inh 1.
Screening COc1ccc(Cn2cc(COC(=O)N3CCOCC3)nn2)cc1 returned Tn7 DDE FP 0 and DDE Tn6 FP inh 1.
`CCOC(=O)c1csc(NC(=O)C2CCCN(S(=O)(=O)c3ccc(C)cc3)C2)n1` (centres undefined) gave Tn7 DDE FP 6 and DDE Tn6 FP inh -4.
For COCCCN1C(=O)[C@H](CC(=O)NCCCN2CCCC2=O)[C@]2(C(=O)OC)CCCCC=C12 the results were Tn7 DDE FP 7 and DDE Tn6 FP inh -3.
O=C(N/N=C/c1cc([N+](=O)[O-])ccc1O)C(O)(c1ccccc1)c1ccccc1 was read as MT1-MMP act inh 3, Tn7 DDE FP -2, TAG inh 13, DAGLB inh 7, H9c2 protect 61* and DDE Tn6 FP inh 9.
Screening CSc1c(N(C)C)c(=O)c1=S returned Tn7 DDE FP 3 and DDE Tn6 FP inh 1.
`CCOC(=O)[C@@H](NC(=O)[C@@H]1CC=C[C@@H]2CCN(Cc3ccc(Cl)cc3)C(=O)[C@@H]21)C(C)C` gave Tn7 DDE FP 1 and DDE Tn6 FP inh 1.
`O=C(Cn1[nH]c(=O)c2ccccc2c1=O)NC1CCN(Cc2ccccc2)CC1` gave MT1-MMP act inh 5, Tn7 DDE FP -1, TAG inh 6, DAGLB inh 0, H9c2 protect 70* and DDE Tn6 FP inh 7.
`CN1/C(=C\C(=S)NC(=O)c2ccccc2Cl)C(C)(C)c2ccccc21` gave MT1-MMP act inh 53, Tn7 DDE FP 0, TAG inh -130, DAGLB inh 15, H9c2 protect -13 and DDE Tn6 FP inh -1.
For COc1ccc(-c2csc(NNC3=NCCCCC3)n2)cc1 the results were Tn7 DDE FP 3 and DDE Tn6 FP inh 3.
COc1ccc(Oc2c(Cl)cnn(CC(=O)C(c3ccccc3)c3ccccc3)c2=O)cc1 was read as Tn7 DDE FP -9 and DDE Tn6 FP inh 1.
`CCC[C@H]1[C@@H](NC(=O)/C=C/c2ccccc2)CC[C@@]23CCCN2C(=O)CCC[C@@H]13` gave Tn7 DDE FP 2 and DDE Tn6 FP inh -4.
Screening CCOC(=O)C1=C(C)NC(C)=C(C(=O)OCCNC(=O)c2cccnc2)C1c1cccc([N+](=O)[O-])c1 (centres undefined) returned MT1-MMP act inh -8, DAGLB inh -1 and H9c2 protect 69*.
`COc1cc2nc(CN(C)Cc3nc4ccccc4c(=O)[nH]3)[nH]c(=O)c2cc1OC` gave MT1-MMP act inh -3, Tn7 DDE FP 1, DAGLB inh -2, H9c2 protect 55* and DDE Tn6 FP inh -3.
Screening O=C1C2C3C=CC(CC3)C2C(=O)N1c1cccc(Br)c1 (centres undefined) returned MT1-MMP act inh -3, Tn7 DDE FP 1, DAGLB inh -3, H9c2 protect 76* and DDE Tn6 FP inh 3.
For O=C1NC(=O)c2cc([N+](=O)[O-])cc3cccc1c23 the results were MT1-MMP act inh -55, Tn7 DDE FP -2, DAGLB inh -1, H9c2 protect 55* and DDE Tn6 FP inh -2.
For C=CC[C@@H](CC(=O)N(CCO)Cc1ccccc1)C(=O)N[C@@H](C)COC(=O)[C@@H](CC=C)Cc1ccc(F)cc1 the results were MT1-MMP act inh 0, Tn7 DDE FP 3, TAG inh 22, DAGLB inh -4, H9c2 protect -8 and DDE Tn6 FP inh 1.
CCn1c(CSc2nc3ccccc3s2)nnc1SCC(=O)c1ccc(O)c(O)c1 was read as MT1-MMP act inh 5, Tn7 DDE FP -2, DAGLB inh 23, H9c2 protect 62* and DDE Tn6 FP inh -11.
CC1(C)Cc2c(c(N3CCOCC3)nc3sc4c(NN)ncnc4c23)CS1 was read as MT1-MMP act inh 2, Tn7 DDE FP 4, TAG inh 40, DAGLB inh 3, H9c2 protect 59* and DDE Tn6 FP inh -7.
For COc1cc(/C=C/c2nnc3c4ccccc4ncn23)cc(OC)c1OC the results were MT1-MMP act inh 2, Tn7 DDE FP -1, DAGLB inh -3, H9c2 protect 68* and DDE Tn6 FP inh -15.
CC(C)(C)c1ccc(OCCCN2CCC(C(O)(c3ccccc3)c3ccccc3)CC2)cc1 was read as Tn7 DDE FP 6 and DDE Tn6 FP inh 6.
`Cc1ccc(CN(C)C(=O)COC(=O)CSc2ccc(C(N)=O)cc2[N+](=O)[O-])cc1` gave MT1-MMP act inh -3, Tn7 DDE FP 1, TAG inh 8, DAGLB inh 2, H9c2 protect 58* and DDE Tn6 FP inh 1.
Screening CCOC(=O)C1=NOC(C(C)=O)(C(=O)N2CCOCC2)C1 (centres undefined) returned Tn7 DDE FP 4 and DDE Tn6 FP inh -1.
Cc1cccc(NC(=S)N2CCN(S(C)(=O)=O)CC2)c1 was read as MT1-MMP act inh 0, Tn7 DDE FP 3, TAG inh -17, DAGLB inh 1, H9c2 protect -3 and DDE Tn6 FP inh 2.
`O=C(O)c1cc(=O)c2c(Cl)cc(Cl)cc2[nH]1` gave MT1-MMP act inh -1, Tn7 DDE FP -8, TAG inh -6, DAGLB inh 2, H9c2 protect 4 and DDE Tn6 FP inh -3.
Screening O=C1/C(=C\c2ccc(Cl)c(Cl)c2)CN(C(=O)CCN2CCOCC2)C/C1=C/c1ccc(Cl)c(Cl)c1 returned MT1-MMP act inh -11, Tn7 DDE FP 4, TAG inh 63*, DAGLB inh 1, H9c2 protect -20 and DDE Tn6 FP inh 6.
